In ChEMBL document CHEMBL1221191, “Inhibitors of Polo-like kinase reveal roles in spindle-pole maintenance” (Nat Chem Biol, 2006):
Each block holds one molecule with its values, some of them ahead of it. Activity calls are given as the source filed them. The calls are words filed in the database; no cut-off is given here.

Columns and labels:
[1] = target: Cyclin-dependent kinase 2/cyclin E1 (Homo sapiens, UniProt P24941); experiment: Inhibition of CDK2/Cyclin E; type: protein-complex assay
[2] = target: Cyclin-dependent kinase 2/cyclin A (Homo sapiens, UniProt P24941); experiment: Inhibition of CDK2/Cyclin A; type: protein-complex assay
[3] = target: Cyclin-dependent kinase 1/cyclin B1 (Homo sapiens, UniProt P06493); experiment: Inhibition of CDK1/Cyclin B; type: protein-complex assay
[4] = target: Cyclin-dependent kinase 4/cyclin D1 (Homo sapiens, UniProt P11802); experiment: Inhibition of CDK4/Cyclin D1; type: protein-complex assay
[5] = target: Cyclin-dependent kinase 7/ cyclin H (Homo sapiens, UniProt P50613); experiment: Inhibition of CDK7/Cyclin H; type: protein-complex assay
[6] = target: CDK9/cyclin T1 (Homo sapiens, UniProt P50750); experiment: Inhibition of CDK9/Cyclin T; type: protein-complex assay
[7] = Inhibition of CK2
[8] = Inhibition of CamK2
[9] = Inhibition of MAPK/ERK
[10] = target: Protein kinase C alpha type (Homo sapiens, UniProt P17252); experiment: Inhibition of PKCalpha
[11] = target: RAC-alpha serine/threonine-protein kinase (Homo sapiens, UniProt P31749); experiment: Inhibition of Akt
[12] = target: Tyrosine-protein kinase ABL1 (Homo sapiens, UniProt P00519); experiment: Inhibition of Abl
[13] = target: Glycogen synthase kinase-3 alpha (Homo sapiens, UniProt P49840); experiment: Inhibition of GSK3alpha
[14] = target: Aurora kinase A (Homo sapiens, UniProt O14965); experiment: Inhibition of Aurora A
[15] = Inhibition of PKA
[16] = Inhibition of P70S6K
[17] = target: Mitogen-activated protein kinase 11 (Homo sapiens, UniProt Q15759); experiment: Inhibition of SAPK2
[18] = system: A549; experiment: Cytotoxicity against human A549 cells assessed as mitotic progression after 72 hrs by MTT assay; type: functional, cell-based; details: A549, 72 h
[19] = system: HeLa; experiment: Cytotoxicity against human HeLa cells assessed as mitotic progression after 72 hrs by MTT assay; type: functional, cell-based
[20] = system: HT-29; experiment: Cytotoxicity against human HT-29 cells assessed as mitotic progression after 72 hrs by MTT assay; type: functional, cell-based; details: HT-29, 72 h
[21] = target: Tyrosine-protein kinase CSK (Homo sapiens) (UniProt P41240); experiment: Inhibition of CSK at 100 uM
[22] = target: Insulin receptor (Homo sapiens) (UniProt P06213); experiment: Residual activity of IR at 100 uM relative to control
[23] = target: Tyrosine-protein kinase Yes (Homo sapiens) (UniProt P07947); experiment: Residual activity of Yes at 100 uM relative to control
[24] = target: Serine/threonine-protein kinase Chk1 (Homo sapiens) (UniProt O14757); experiment: Residual activity of Chk1 at 100 uM relative to control
[25] = target: Serine/threonine-protein kinase Chk2 (Homo sapiens) (UniProt O96017); experiment: Residual activity of Chk2 at 100 uM relative to control
[26] = target: Dual specificity mitogen-activated protein kinase kinase 1 (Homo sapiens) (UniProt Q02750); experiment: Residual activity of MEK1 at 100 uM relative to control
[27] = target: Dual specificity mitogen-activated protein kinase kinase 6 (Homo sapiens) (UniProt P52564); experiment: Residual activity of MKK6 at 100 uM relative to control
[28] = target: Ribosomal protein S6 kinase alpha-5 (Homo sapiens) (UniProt O75582); experiment: Residual activity of MSK1 at 100 uM relative to control
[29] = target: Ribosomal protein S6 kinase alpha-3 (Homo sapiens) (UniProt P51812); experiment: Residual activity of Rsk2 at 100 uM relative to control
[30] = target: RAF proto-oncogene serine/threonine-protein kinase (Homo sapiens) (UniProt P04049); experiment: Residual activity of c-RAF at 100 uM relative to control
[31] = target: Fibroblast growth factor receptor 3 (Homo sapiens) (UniProt P22607); experiment: Residual activity of FGFR3 at 100 uM relative to control
[32] = target: Mitogen-activated protein kinase 12 (Homo sapiens) (UniProt P53778); experiment: Residual activity of SAPK3 at 100 uM relative to control
[33] = target: Cyclin-dependent kinase 2/cyclin E1 (Homo sapiens) (UniProt P24864+P24941); experiment: Residual activity of CDK2/E at 100 uM relative to control
[34] = target: Insulin-like growth factor 1 receptor (Homo sapiens) (UniProt P08069); experiment: Residual activity of IGF-1R at 100 uM relative to control
[35] = Residual activity of SAPK2b at 100 uM relative to control
[36] = target: Inhibitor of nuclear factor kappa-B kinase subunit alpha (Homo sapiens) (UniProt O15111); experiment: Residual activity of IKKalpha at 100 uM relative to control
[37] = target: Protein kinase C gamma type (Homo sapiens) (UniProt P05129); experiment: Residual activity of PKCgamma at 100 uM relative to control
[38] = target: Protein kinase C beta type (Homo sapiens) (UniProt P05771); experiment: Residual activity of PKCbeta2 at 100 uM relative to control
[39] = target: MAP kinase-activated protein kinase 2 (Homo sapiens) (UniProt P49137); experiment: Residual activity of MAPKAP-K2 at 100 uM relative to control
[40] = target: Mitogen-activated protein kinase 9 (Homo sapiens) (UniProt P45984); experiment: Residual activity of JNK2alpha2 at 100 uM relative to control
[41] = target: Platelet-derived growth factor receptor alpha (Homo sapiens) (UniProt P16234); experiment: Residual activity of PDGFRalpha at 100 uM relative to control
[42] = target: Tyrosine-protein kinase CSK (Homo sapiens) (UniProt P41240); experiment: Inhibition of CSK at 100 uM relative to control; values are per cent of control
[43] = target: Serine/threonine-protein kinase PLK1 (Homo sapiens, UniProt P53350)
[44] = system: S2; experiment: Antimitotic activity against Drosophila melanogaster S2 cells assessed as nucleated microtubule at 20 nM in presence of high speed cytoplasmic supernatant; type: functional, cell-based
Outline: (§1)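 Centrosomes partially purified from Drosophila embryos, some stripped with 1 M KI. Compound (10 or 20 nM; 0.1% DMSO carrier) incubated 20 min at 25 °C with centrosomes or with high-speed embryonic cytoplasmic supernatant, then microtubule nucleation assayed with rhodamine-labelled tubulin. Staining for γ-tubulin, MPM2 epitope, Asp and centrosomin. MPM2 also checked by western blot of treated supernatant.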

[45] = system: S2; experiment: Antimitotic activity against Drosophila melanogaster S2 cells assessed as loss of gamma-tubulin at 20 nM by immunostaining; type: functional, cell-based; outline: as §1
[46] = system: S2; experiment: Antimitotic activity against Drosophila melanogaster S2 cells assessed as loss of MPM2 epitope from centrosome at 20 nM by immunostaining; type: functional, cell-based; outline: as §1
[47] = system: S2; experiment: Inhibition of […]-mediated gamma-TuRc recruitment in Drosophila melanogaster S2 cells at 20 nM in presence of high-speed supernatant of syncytial embryo cytoplasam; type: cell-based; outline: as §1
[48] = system: Drosophila melanogaster; experiment: Inhibition of […]-mediated Asp protein recruitment in Drosophila melanogaster S2 at 20 nM in presence of high-speed supernatant of syncytial embryo cytoplasam
Outline: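 Centrosomes partially purified from D. melanogaster embryos were salt-stripped with 1 M KI. They were then incubated with rhodamine-labeled tubulin and high-speed embryonic cytoplasmic supernatant. The supernatant was pretreated with compound (20 nM) or 0.1% DMSO for 20 min at 25 °C. Preparations were immunostained for centrosomin, γ-tubulin, Asp and the MPM2 phosphoepitope, and microtubule nucleation was scored.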

[49] = system: S2; experiment: Antimitotic activity against Drosophila melanogaster S2 cells cytosolic extract assessed as loss of MPM2 epitope; type: functional, cell-based; outline: as §1
[50] = system: HeLa; experiment: Antitumor activity against human HeLa cells assessed as shortened mitotic spindles at 10 uM after 24 hrs by immunostaining relative to control; type: functional, cell-based
Outline: (§2)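 HeLa cells treated 24 h with 10 or 25 μM compound or 0.1% DMSO, then fixed and stained for α-tubulin, γ-tubulin and DNA. Spindle length taken as pole-to-pole distance. Microtubule density judged from the immunostained spindles.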

[51] = system: HeLa; experiment: Antitumor activity against human HeLa cells assessed as shortened mitotic spindles at 25 uM after 24 hrs by immunostaining relative to control; type: functional, cell-based; outline: as §2
[52] = system: HeLa; experiment: Antitumor activity against human HeLa cells assessed as change in kinetochore microtubules density at 25 uM after 24 hrs by immunostaining relative to control; type: functional, cell-based; outline: as §2
[53] = Antimitotic activity against Drosophila melanogaster S2 cells assessed as bipolar spindles at 10 uM after 24 hrs by immunostaining relative to control; type: functional
Outline: (§3)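 Drosophila S2 cells exposed to 10 μM (24 h, fixed) or 25 μM (added at time 0 to cells already in mitosis) of compound, with 0.1% DMSO control. Fixed cells immunostained for α-tubulin, γ-tubulin and DNA. Live cells expressing GFP-tubulin filmed by spinning-disk confocal time-lapse at 25 ± 1 °C to follow spindle behaviour.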

[54] = target: Aurora kinase B (Drosophila melanogaster) (UniProt Q9VKN7); experiment: Inhibition of Aurora B kinase in Drosophila melanogaster assessed as histone H3 phosphorylation at Ser10
[55] = system: S2; experiment: Antimitotic activity against Drosophila melanogaster S2 cells assessed as collapsed spindles at 25 uM; type: functional, cell-based; outline: as §3
[56] = system: S2; experiment: Antimitotic activity against Drosophila melanogaster S2 cells expressing GFP-tubulin assessed as abnormal spindles at 25 uM; type: functional, cell-based; outline: as §3
[57] = system: S2; experiment: Antimitotic activity against Drosophila melanogaster S2 cells assessed as nucleated microtubule at 10 nM; type: functional, cell-based; outline: as §1
[58] = system: S2; experiment: Antimitotic activity against Drosophila melanogaster S2 cells assessed as nucleated microtubule at 20 nM; type: functional, cell-based; outline: as §1
[59] = system: S2; experiment: Inhibition of Plk1 in Drosophila melanogaster S2 cells at 20 nM; type: cell-based

Sequence of Serine/threonine-protein kinase PLK1 (P53350 whole entry): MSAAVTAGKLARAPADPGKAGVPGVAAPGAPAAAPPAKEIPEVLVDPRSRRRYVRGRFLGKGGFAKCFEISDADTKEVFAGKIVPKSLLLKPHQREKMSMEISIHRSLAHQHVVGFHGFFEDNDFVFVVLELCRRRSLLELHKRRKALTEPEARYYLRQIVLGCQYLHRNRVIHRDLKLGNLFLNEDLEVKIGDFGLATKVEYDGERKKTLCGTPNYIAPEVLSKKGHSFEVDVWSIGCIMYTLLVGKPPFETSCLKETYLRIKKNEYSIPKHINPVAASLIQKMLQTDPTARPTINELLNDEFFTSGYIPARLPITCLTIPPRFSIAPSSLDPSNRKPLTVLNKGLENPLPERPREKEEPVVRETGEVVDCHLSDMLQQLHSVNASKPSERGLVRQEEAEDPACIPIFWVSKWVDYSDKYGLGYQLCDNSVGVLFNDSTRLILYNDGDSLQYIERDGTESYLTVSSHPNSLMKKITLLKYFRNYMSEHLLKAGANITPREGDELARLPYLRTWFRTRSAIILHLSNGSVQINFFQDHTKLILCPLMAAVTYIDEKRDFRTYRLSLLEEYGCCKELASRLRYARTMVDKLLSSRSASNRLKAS
Sequence of RAC-alpha serine/threonine-protein kinase (P31749 whole entry): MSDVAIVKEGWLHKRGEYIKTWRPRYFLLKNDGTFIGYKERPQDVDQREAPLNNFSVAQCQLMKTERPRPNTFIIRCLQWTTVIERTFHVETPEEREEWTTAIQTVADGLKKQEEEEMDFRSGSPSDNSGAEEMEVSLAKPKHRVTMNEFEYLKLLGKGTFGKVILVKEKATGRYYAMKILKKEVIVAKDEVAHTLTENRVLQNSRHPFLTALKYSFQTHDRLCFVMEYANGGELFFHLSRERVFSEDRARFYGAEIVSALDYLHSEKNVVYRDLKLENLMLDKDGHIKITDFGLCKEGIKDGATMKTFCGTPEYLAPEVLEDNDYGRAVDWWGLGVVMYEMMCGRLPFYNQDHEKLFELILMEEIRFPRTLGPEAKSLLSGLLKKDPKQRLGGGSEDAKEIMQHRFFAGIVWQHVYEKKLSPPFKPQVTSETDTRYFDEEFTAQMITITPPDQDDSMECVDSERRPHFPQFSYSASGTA
Sequence of Tyrosine-protein kinase ABL1 (P00519 whole entry): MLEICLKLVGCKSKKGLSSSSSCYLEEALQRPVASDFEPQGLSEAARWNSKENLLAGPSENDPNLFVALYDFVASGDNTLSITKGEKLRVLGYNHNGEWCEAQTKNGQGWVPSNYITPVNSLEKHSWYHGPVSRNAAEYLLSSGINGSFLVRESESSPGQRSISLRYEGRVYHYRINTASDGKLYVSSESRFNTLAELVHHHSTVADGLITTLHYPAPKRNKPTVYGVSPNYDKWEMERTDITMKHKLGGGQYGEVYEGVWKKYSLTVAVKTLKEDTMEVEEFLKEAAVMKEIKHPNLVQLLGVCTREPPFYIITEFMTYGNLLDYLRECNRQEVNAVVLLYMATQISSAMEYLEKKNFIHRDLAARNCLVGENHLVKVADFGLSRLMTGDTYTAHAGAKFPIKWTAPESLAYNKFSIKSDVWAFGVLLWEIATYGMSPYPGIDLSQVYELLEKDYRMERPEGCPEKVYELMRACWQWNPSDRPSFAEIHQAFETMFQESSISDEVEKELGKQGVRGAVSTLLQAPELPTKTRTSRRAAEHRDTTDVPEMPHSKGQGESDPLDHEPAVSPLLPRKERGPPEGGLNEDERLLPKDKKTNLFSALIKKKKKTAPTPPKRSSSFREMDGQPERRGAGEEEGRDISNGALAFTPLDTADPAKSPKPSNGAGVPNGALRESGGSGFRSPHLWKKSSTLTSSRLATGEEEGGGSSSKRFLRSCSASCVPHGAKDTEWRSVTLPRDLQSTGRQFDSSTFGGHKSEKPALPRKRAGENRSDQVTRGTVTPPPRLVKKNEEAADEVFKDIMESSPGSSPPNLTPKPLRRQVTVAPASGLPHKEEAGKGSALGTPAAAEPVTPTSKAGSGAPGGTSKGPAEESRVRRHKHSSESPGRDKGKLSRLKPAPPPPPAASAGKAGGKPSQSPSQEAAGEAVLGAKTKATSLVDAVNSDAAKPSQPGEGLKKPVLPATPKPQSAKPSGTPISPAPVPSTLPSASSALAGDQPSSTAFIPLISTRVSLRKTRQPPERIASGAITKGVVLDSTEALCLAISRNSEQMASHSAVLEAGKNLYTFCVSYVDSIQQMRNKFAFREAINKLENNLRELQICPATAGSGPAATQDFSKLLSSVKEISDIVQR
Sequence of Glycogen synthase kinase-3 alpha (P49840 whole entry): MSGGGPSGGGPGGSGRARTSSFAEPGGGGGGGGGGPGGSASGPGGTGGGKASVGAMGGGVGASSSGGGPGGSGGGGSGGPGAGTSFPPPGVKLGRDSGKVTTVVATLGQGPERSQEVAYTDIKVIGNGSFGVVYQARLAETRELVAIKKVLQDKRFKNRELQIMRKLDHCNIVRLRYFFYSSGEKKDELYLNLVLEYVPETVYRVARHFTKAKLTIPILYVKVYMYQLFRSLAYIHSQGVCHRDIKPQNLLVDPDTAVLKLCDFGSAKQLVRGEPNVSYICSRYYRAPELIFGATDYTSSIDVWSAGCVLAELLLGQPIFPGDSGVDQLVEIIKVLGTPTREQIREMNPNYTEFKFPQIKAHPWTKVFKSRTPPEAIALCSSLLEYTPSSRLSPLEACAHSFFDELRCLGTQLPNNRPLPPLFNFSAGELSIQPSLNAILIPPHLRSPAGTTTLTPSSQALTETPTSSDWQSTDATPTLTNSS
Sequence of Cyclin-dependent kinase 4/cyclin D1 (P11802 whole entry): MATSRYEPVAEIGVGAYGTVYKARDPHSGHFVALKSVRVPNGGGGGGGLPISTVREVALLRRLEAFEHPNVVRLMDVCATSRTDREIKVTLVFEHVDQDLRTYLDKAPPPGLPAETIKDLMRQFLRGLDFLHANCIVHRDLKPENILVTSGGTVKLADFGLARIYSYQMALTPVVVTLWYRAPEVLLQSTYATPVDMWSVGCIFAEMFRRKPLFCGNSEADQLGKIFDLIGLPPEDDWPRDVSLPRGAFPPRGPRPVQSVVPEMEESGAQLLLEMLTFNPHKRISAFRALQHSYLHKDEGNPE
Sequence of Cyclin-dependent kinase 4/cyclin D1 (P24385 whole entry, further chain): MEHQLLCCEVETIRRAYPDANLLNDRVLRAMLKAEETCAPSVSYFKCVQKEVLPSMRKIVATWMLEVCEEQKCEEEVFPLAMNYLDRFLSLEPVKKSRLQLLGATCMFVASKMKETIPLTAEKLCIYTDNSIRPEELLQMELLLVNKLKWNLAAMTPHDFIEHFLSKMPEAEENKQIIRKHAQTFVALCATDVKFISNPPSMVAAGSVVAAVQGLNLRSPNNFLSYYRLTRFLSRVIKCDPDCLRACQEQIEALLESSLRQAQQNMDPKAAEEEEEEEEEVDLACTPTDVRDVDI
Sequence of Cyclin-dependent kinase 1/cyclin B1 (P06493 whole entry): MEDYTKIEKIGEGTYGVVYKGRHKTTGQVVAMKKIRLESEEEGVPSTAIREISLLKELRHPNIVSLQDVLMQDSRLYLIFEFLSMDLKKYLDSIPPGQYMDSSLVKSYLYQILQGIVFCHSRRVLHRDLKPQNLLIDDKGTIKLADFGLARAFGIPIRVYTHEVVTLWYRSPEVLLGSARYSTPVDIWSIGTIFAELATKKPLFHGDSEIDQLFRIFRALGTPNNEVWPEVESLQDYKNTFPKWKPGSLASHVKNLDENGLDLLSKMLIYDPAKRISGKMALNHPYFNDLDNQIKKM
Sequence of Cyclin-dependent kinase 1/cyclin B1 (P14635 whole entry, further chain): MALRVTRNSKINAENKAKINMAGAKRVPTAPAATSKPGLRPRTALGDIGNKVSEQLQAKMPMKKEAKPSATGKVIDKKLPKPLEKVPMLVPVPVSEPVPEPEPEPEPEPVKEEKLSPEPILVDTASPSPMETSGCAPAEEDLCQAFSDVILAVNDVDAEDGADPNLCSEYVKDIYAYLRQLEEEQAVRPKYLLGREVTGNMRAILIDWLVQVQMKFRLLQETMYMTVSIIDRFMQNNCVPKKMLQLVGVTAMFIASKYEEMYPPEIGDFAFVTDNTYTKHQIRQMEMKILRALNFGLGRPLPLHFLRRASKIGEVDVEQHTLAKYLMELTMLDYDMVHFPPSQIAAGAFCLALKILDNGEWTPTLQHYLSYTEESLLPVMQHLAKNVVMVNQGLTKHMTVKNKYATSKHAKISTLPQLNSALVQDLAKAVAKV

IC50 [1]: > 100 µM
IC50 [2]: > 100 µM
IC50 [3]: > 100 µM
IC50 [4]: > 100 µM
IC50 [5]: > 100 µM
IC50 [6]: > 100 µM
IC50 [7]: > 100 µM
IC50 [8]: > 100 µM
IC50 [9]: > 100 µM
IC50 [10]: > 100 µM
IC50 [11]: > 100 µM
IC50 [12]: > 100 µM
IC50 [13]: > 100 µM
IC50 [14]: > 100 µM
IC50 [15]: > 100 µM
IC50 [16]: > 100 µM
IC50 [17]: > 100 µM
inhibition [21]: < 50%
residual activity [22]: 107%
residual activity [23]: 108%
residual activity [24]: 111%
residual activity [25]: 97%
residual activity [26]: 96%
residual activity [27]: 88%
residual activity [28]: 106%
residual activity [29]: 105%
residual activity [30]: 108%
residual activity [31]: 83%
residual activity [32]: 120%
residual activity [33]: 88%
residual activity [34]: 98%
residual activity [35]: 94%
residual activity [36]: 115%
residual activity [37]: 117%
residual activity [38]: 82%
residual activity [39]: 96%
residual activity [40]: 106%
residual activity [41]: 108%
residual activity [42]: 45%
Structure (SMILES): NC(=O)c1sc2c([N+](=O)[O-])cc(C(F)(F)F)cc2[n+]1[O-] [CYCLAPOLIN 9]
IC50 [18]: 24.8 µM
IC50 [19]: 6.6 µM
IC50 [20]: 7.7 µM

IC50 [43]: 10 µM
Structure (SMILES): CNc1nc(C)c(-c2ccnc(Nc3ccc(O)cc3)n2)s1

Continued, molecule first:

Structure (SMILES): NNC(=O)c1sc2c([N+](=O)[O-])cc(C(F)(F)F)cc2[n+]1[O-] [CYCLAPOLIN 10]
IC50 [18]: 72.1 µM
IC50 [19]: 53.6 µM
IC50 [20]: 50.5 µM

Structure (SMILES): Cc1nc(C)c(-c2ccnc(Nc3ccc(O)cc3)n2)s1
IC50 [43]: 5 µM

Structure (SMILES): Cc1nc(N)sc1-c1ccnc(Nc2ccc(O)cc2)n1
IC50 [43]: 25 µM

Structure (SMILES): NC(=O)c1sc2c([N+](=O)[O-])cc(SC(F)(F)F)cc2[n+]1[O-] [CYCLAPOLIN 1]
Activity [44]: inactive
Activity [45]: Active
Activity [46]: Active
inhibition [47]: inactive
inhibition [48]: inactive
Activity [49]: Active
IC50 [1]: > 100 µM
IC50 [2]: > 100 µM
IC50 [3]: > 100 µM
IC50 [4]: > 100 µM
IC50 [5]: > 100 µM
IC50 [6]: > 100 µM
IC50 [7]: > 100 µM
IC50 [8]: > 100 µM
IC50 [9]: > 100 µM
IC50 [10]: > 100 µM
IC50 [11]: > 100 µM
IC50 [12]: > 100 µM
IC50 [13]: > 100 µM
IC50 [14]: > 100 µM
IC50 [15]: > 100 µM
IC50 [16]: > 100 µM
IC50 [17]: > 100 µM
IC50 [18]: 14 µM
IC50 [19]: 14 µM
IC50 [20]: 2.8 µM
Activity [50]: Active
Activity [51]: Active
Activity [52]: Active
Activity [53]: 80%
inhibition [54]: inactive
Activity [55]: Active
Activity [56]: Active
Activity [57]: inactive
Activity [58]: Active
inhibition [59]: Active
